Experimental findings from ChEMBL document CHEMBL1148632, “Discovery of a novel family of SARS-CoV protease inhibitors by virtual screening and 3D-QSAR studies” (J Med Chem, 2006) are described below.

One may read the IC50 as the point on the concentration scale where inhibition reaches its midpoint.

One test addresses Replicase polyprotein 1a (Severe acute respiratory syndrome-related coronavirus, UniProt P0C6U8). Kind of test: Inhibition of SARS coronavirus 3C-like protease. Conditions: read-out: -Log IC50 (converted). The essentials: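 Recombinant SARS-CoV 3CLpro (pET32Xa/LIC construct) at 50 nM with 6 µM fluorogenic peptide Dabcyl-KTSAVLQ-SGFRKME-Edans in 20 mM Bis-Tris pH 7.0 at 25 °C. Cleavage read as fluorescence increase (ex 355, em 538 nm). Initial velocities plotted against inhibitor concentration; IC50 fitted with A[I] = A[0]×(1 − [I]/([I]+IC50)).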
`Cc1nc(SCC(=O)Nc2ccc([N+](=O)[O-])cc2)nc(O)c1C`: the IC50 was over 1000 µM.

Still in this test, the particulars now being: read-out: IC50.
`O=C(CSc1nccc(-c2cc(-c3ccc(Cl)cc3Cl)no2)n1)Nc1ccc(C(F)(F)F)cc1`: the IC50 is 15 µM.
With `Cc1nc(-c2nc(-c3ccnc(SCC(=O)Nc4ccc(Cl)cc4)n3)cs2)cs1`, the IC50 was 14 µM.
On to `Cn1nc(-c2ccc(-c3ccnc(SCC(=O)Nc4ccc(Cl)cc4)n3)s2)cc1C(F)(F)F`, for which the IC50 was found to be 10 µM.
Same read-out and setting: with `CC(Sc1nc(-c2ccccc2)c(C#N)c(=O)[nH]1)C(=O)Nc1ccc(Cl)cc1` (centres undefined) the figure was 300 µM; with `Cc1cc(O)nc(SCC(=O)Nc2cc(Cl)ccc2Oc2ccccc2)n1`, 100 µM; with `O=C(CSc1nccc(-c2csc(-c3ccccc3)n2)n1)Nc1cc(Cl)cc(Cl)c1`, 3 µM.
For `COc1cccc(-c2nc(SCC(=O)Nc3ccc(C(C)=O)cc3)[nH]c(=O)c2C#N)c1`, the IC50 came out at 60 µM.
Same read-out and setting: with `O=C(CSc1nccc(-c2cc(-c3ccccc3)no2)n1)Nc1ccc(Cl)cc1` the figure was 15 µM; with `Cc1cc(O)nc(SCC(=O)Nc2ccc(Oc3ccc(Cl)cc3)cc2)n1`, 200 µM; with `COc1cccc(-c2nc(SCC(=O)Nc3ccc(S(N)(=O)=O)cc3)[nH]c(=O)c2C#N)c1`, 40 µM.
Still for that read-out and setting: the result for `CCCCc1ccc(NC(=O)CSc2nc(O)c(C#N)c(C3CCCCC3)n2)c(C)c1` reads 200 µM; that for `CSc1sc(-c2nc(C)cs2)c(C)c1-c1ccnc(SCC(=O)Nc2ccc(Cl)cc2)n1`, 11 µM.
`Cc1cc(C(F)(F)F)nc(SCC(=O)Nc2ccc(Cl)cc2F)n1`: the IC50 was found to be 500 µM.
Consider `CSc1sc(-c2nc(C)cs2)c(C)c1-c1ccnc(SCC(=O)Nc2ccccc2Cl)n1`, for which the IC50 was found to be 12 µM.
As to `CCC(Sc1nc(O)c(C#N)c(-c2cccc(OC)c2)n1)C(=O)Nc1ccc(C(C)=O)cc1` (centres undefined), the IC50 is 60 µM.
As to `Cc1nc(SCC(=O)Nc2ccc([N+](=O)[O-])cc2)nc(O)c1C`, the IC50 is over 1000 µM.
Still for that read-out and setting: the result for `COC(OC)c1cc(O)nc(SCC(=O)Nc2ccc(C(F)(F)F)cc2)n1` reads 200 µM.
Regarding `CCOc1ccc(N2C(=O)CC(Sc3nc(C)cc(C)n3)C2=O)cc1` (centres undefined), the IC50 worked out at 300 µM.
Consider `COc1cccc(-c2nc(SCC(=O)Nc3ccc([N+](=O)[O-])cc3)[nH]c(=O)c2C#N)c1`, for which the IC50 was 300 µM.
On to `COc1ccc(-c2ccnc(SCC(=O)Nc3ccc(C(C)C)cc3)n2)cc1`, for which the IC50 was found to be 400 µM.
Still for that read-out and setting: with `CC(C)c1ccc(NC(=O)CSc2nccc(-c3cccs3)n2)cc1` the figure was 40 µM; with `N#Cc1c(-c2ccccc2)nc(SCC(=O)Nc2cccc(C(F)(F)F)c2)[nH]c1=O`, 200 µM.
Take `CCCc1cc(O)nc(SCC(=O)Nc2ccc(Cl)cc2)n1`: the IC50 is 30 µM.
`CCOC(=O)c1cnc(SCC(=O)Nc2ccc([N+](=O)[O-])cc2)nc1N`: the IC50 amounted to 250 µM.
As for `O=C(CSc1nccc(-c2cc(-c3ccccc3Cl)no2)n1)Nc1ccc(Cl)cc1`, the IC50 is 15 µM.
As for `CC(C)(C)c1ccc(NC(=O)CSc2nc(C3CCCCC3)c(C#N)c(=O)[nH]2)cc1`, the IC50 stood at 350 µM.
The same measure, in the same setting: with `CC(C)c1ccc(NC(=O)CSc2nccc(-c3csc(COc4ccccc4Cl)n3)n2)cc1` the figure was 200 µM; with `COc1ccc(NC(=O)CSc2nc(O)cc(-c3ccccc3)n2)cc1OC`, 45 µM.
